From ChEMBL document CHEMBL4251752, “Integrated Strategy for Lead Optimization Based on Fragment Growing: The Diversity-Oriented-Target-Focused-Synthesis Approach” (J Med Chem, 2018) come the findings set out here.

Experiment [1] deals with T1, Bromodomain-containing protein 4 (Homo sapiens, UniProt O60885). In words: Inhibition of TEV cleavage site-fused-GST tagged BRD4(BD1) (unknown origin) using SGRGK(Ac)CGK(Ac)-GLGK(Ac)GGAK(Ac)RHRKVG-peptide after 3 hrs by HTRF assay. The gist of the method:
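GST-BRD4(BD1) purified on glutathione resin and by size exclusion; tetra-acetylated H4 peptide as ligand. Buffer 50 mM HEPES pH 7.5, 400 mM KF, 0.1% BSA, 0.5% DMSO final; 3 h at room temperature.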

The target of experiment [2] is T1, Bromodomain-containing protein 4. Description: Binding affinity to TEV cleavage site-fused-His-tagged BRD4(BD1) (unknown origin) by isothermal-titration calorimetry. In a few lines:
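BRD4(BD1) with His-tag cleaved by TEV, DTT removed, dialysed into 10 mM HEPES pH 7.5, 150 mM NaCl; compounds diluted in the final dialysate. Reverse titration (protein in syringe, ligand in cell), 13 injections at 15 or 25 °C, in triplicate. Data fitted to a one-site model for KD and ΔH; ΔG and TΔS derived from these.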

Experiment [3] shares this target. In words: Binding affinity to TEV cleavage site-fused-His-tagged BRD4(BD1) (unknown origin) assessed as change in melting temperature at 10 uM by RT-PCR based thermal shift assay. The gist of the method:
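His-tag removed by TEV cleavage before use; protein 2 μM final, compound 10 μM final (0.1% or 0.5% DMSO), thermal shift dye 1:1000, in 10 mM HEPES pH 7.5, 500 mM NaCl. After 1 min equilibration at 25 °C, heated 25–70 °C in 0.5 °C steps (25 s each); Tm from fluorescence melt curves, run in triplicate; ΔTm reported.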

As a reminder, the IC50 is the point on the concentration scale where inhibition reaches its midpoint. High values mean lower potency, low ones higher potency. Take `CCn1cnc2c1c(=O)[nH]c(=O)n2Cc1ccc(CN)cc1`: the IC50 in experiment [1] is 25100 nM.
`CCn1cnc2c1c(=O)[nH]c(=O)n2Cc1ccc(CNS(=O)(=O)CCc2ccccc2)cc1`: the IC50 in experiment [1] was 1580 nM.
As a reminder, the Kd is the concentration at which binding is half-saturated. Low values mean higher affinity, high ones lower affinity. Broadly, the ΔTm is the shift of the melting midpoint relative to a reference. Take `CCn1cnc2c1c(=O)[nH]c(=O)n2Cc1ccc(CNS(=O)(=O)c2ccc3c(c2)CCC(=O)N3)cc1`: in experiment [1], the IC50 is 398 nM. The same molecule came in with an equilibrium dissociation constant (Kd) in experiment [2] of 310 nM. For the same molecule, the ΔTm in experiment [3] was 3 °C.
In experiment [1], `CCn1cnc2c1c(=O)[nH]c(=O)n2Cc1ccc(CNS(=O)(=O)c2cc(-c3ccno3)ccc2C)cc1` showed an IC50 of 1260 nM.
For `CCn1cnc2c1c(=O)[nH]c(=O)n2Cc1ccc(CNS(=O)(=O)c2ccc(OC)cc2)cc1`, in experiment [1], 794 nM corresponded to half-maximal inhibition (IC50). The molecule further gave a Kd in experiment [2] of 540 nM. In experiment [3], the ΔTm came to 2.63 °C.
For `CCn1cnc2c1c(=O)[nH]c(=O)n2Cc1ccc(CNS(=O)(=O)c2cccc(-c3ccccc3)c2)cc1`, in that order: 501 nM, 890 nM and 3.25 °C.
Molecule `CCn1cnc2c1c(=O)[nH]c(=O)n2Cc1ccc(CNS(=O)(=O)CCN2CCOCC2)cc1` had a 50% inhibitory concentration (IC50) in experiment [1] of 5010 nM.
`CCn1cnc2c1c(=O)[nH]c(=O)n2Cc1ccc(CNS(=O)(=O)c2ccc(Oc3ccccc3)cc2)cc1`: the IC50 in experiment [1] is 316 nM. In experiment [2], this molecule had an equilibrium dissociation constant (Kd) of 360 nM. Further, in experiment [3], the ΔTm came out at 3.13 °C.
With `CCn1cnc2c1c(=O)[nH]c(=O)n2Cc1ccc(CNS(=O)(=O)c2ccc3oncc3c2)cc1`, the IC50 in experiment [1] was 2000 nM.
For `CCn1cnc2c1c(=O)[nH]c(=O)n2Cc1ccc(CNS(=O)(=O)c2ccc(-c3ccccc3)cc2)cc1`, in experiment [1], 398 nM corresponded to half-maximal inhibition (IC50). Further, the ΔTm in experiment [3] came out at 1.5 °C.
On to `CCn1cnc2c1c(=O)[nH]c(=O)n2Cc1ccc(CNS(=O)(=O)c2ccc3c(c2)CCCC(=O)N3)cc1`, for which, in experiment [2], binding was characterised by a dissociation constant (Kd) of 190 nM. Further, the ΔTm in experiment [3] was found to be 3.88 °C.
Consider `CCn1cnc2c1c(=O)[nH]c(=O)n2Cc1ccc(CNS(=O)(=O)c2ccc(C)cc2)cc1`, for which half-maximal inhibition in experiment [1] (IC50) required 631 nM. The molecule also gave a Kd in experiment [2] of 770 nM. The shift in melting temperature (ΔTm) in experiment [3] worked out at 3 °C.
For the molecule `CCn1cnc2c1c(=O)[nH]c(=O)n2Cc1ccc(CNS(=O)(=O)c2cnn(-c3ccccc3)c2)cc1`, the IC50 in experiment [1] is 501 nM. The Kd in experiment [2] was found to be 410 nM. Moreover, the ΔTm in experiment [3] worked out at 3.38 °C.
For `CCn1cnc2c1c(=O)[nH]c(=O)n2Cc1ccc(CNS(=O)(=O)c2ccc3c(c2)n(C)c(=O)n3C)cc1`, in that order: 794 nM, 860 nM and 2.13 °C.
`CCn1cnc2c1c(=O)[nH]c(=O)n2Cc1ccc(CNS(=O)(=O)c2ccc(OCc3ccccc3)cc2)cc1`: half-maximal inhibition in experiment [1] (IC50) was put at 631 nM. In experiment [2], this molecule had a dissociation constant Kd of 590 nM. Also, the ΔTm in experiment [3] was 3.5 °C.
